For assay [1], the target named is T1, Histamine H3 receptor (Homo sapiens, UniProt Q9Y5N1). As to the kind of experiment: Displacement of [3H]NAMH from human H3R expressed in HEK293T cells incubated for 2 hrs by microbeta scintillation counting analysis. It counts as cell-based. The gist of the method: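 Homogenates of HEK293T cells transiently expressing hH3R or mH3R, harvested 48 h post-transfection, incubated with 2 nM [3H]NAMH and increasing unlabeled ligand in 50 mM Tris–HCl pH 7.4, 2 h at 25 °C. Rapid filtration over 0.5% PEI-coated GF/C filters, scintillation counting. One-site fit; IC50 converted to pKi by Cheng–Prusoff; three experiments in triplicate.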
Background: Displacement assays read how much labelled ligand stays bound in the presence of the test substance.

The target of assay [2] is T1, Histamine H3 receptor. As to the kind of experiment: Agonist activity at human H3R expressed on HEK293T cells assessed as inhibition of forskolin-induced CRE-driven luciferase activity co-incubated with forskolin for 6 hrs and measured after 30 mins by CRE-luciferase reporter gene assay. The assay is classed as functional. The essentials:
(§1)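 HEK293T cells transiently transfected (PEI method) in suspension with receptor cDNA (1000 ng), CRE-luciferase (2500 ng) and empty pcDEF3; 50.000 cells/well on poly-L-lysine, grown 24 h. Stimulated with increasing ligand concentrations plus 1 μM forskolin, 37 °C, 5% CO2, 6 h. Luciferase reagent (ATP, D-luciferin) added, luminescence read after 30 min at 37 °C. Nonlinear regression; α relative to histamine; three experiments in triplicate.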
A general note: In a reporter assay the amount or activity of a reporter protein is the signal.

Assay [3] addresses T1, Histamine H3 receptor. Description: Intrinsic activity at human H3R expressed on HEK293T cells assessed as activation of forskolin-induced CRE-driven luciferase activity co-incubated with forskolin for 6 hrs and measured after 30 mins by CRE-luciferase reporter gene assay relative to histamine. It counts as functional. The essentials: as §1

Each structure is given as a SMILES string. pEC50, pKi: −log10 of the molar value.

By pKi is commonly meant the negative decadic logarithm of the Ki, by convention in mol/L. A low value points to a large Ki. One may read the pEC50 as −log10 of the EC50, conventionally taken in molar units.

T1 sequence (Q9Y5N1 whole entry): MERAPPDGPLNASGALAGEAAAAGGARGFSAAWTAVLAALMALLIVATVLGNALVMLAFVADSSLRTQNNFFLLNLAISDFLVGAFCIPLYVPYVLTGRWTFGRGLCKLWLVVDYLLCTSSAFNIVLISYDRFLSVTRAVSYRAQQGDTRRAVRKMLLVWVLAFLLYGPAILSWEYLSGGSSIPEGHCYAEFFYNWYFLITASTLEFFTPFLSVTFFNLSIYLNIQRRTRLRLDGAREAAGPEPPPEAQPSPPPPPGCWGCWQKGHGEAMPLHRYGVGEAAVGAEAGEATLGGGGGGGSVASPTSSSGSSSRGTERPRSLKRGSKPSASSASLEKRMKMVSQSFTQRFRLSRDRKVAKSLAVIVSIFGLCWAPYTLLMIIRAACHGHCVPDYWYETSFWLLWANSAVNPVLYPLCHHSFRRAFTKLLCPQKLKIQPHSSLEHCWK

Compound `CN(C)C1CN(c2ccnc(N)n2)C1` showed a pKi on Histamine H3 receptor [1] of 7.30. Besides, on Histamine H3 receptor [2], the pEC50 is 8.40. For the same compound, the Intrinsic activity on Histamine H3 receptor [3] was 1.
In turn, `Nc1nccc(N2CC(N3CCCC3)C2)n1` gave a pKi at Histamine H3 receptor [1] of 7.40. Also, on Histamine H3 receptor [2], the pEC50 is 8.10. Besides, the Intrinsic activity on Histamine H3 receptor [3] stood at 1.3.
Regarding `CNC1CN(c2ccnc(N)n2)C1`, the pKi on Histamine H3 receptor [1] was 8.20. At Histamine H3 receptor [2], the pEC50 was 8.90. Besides, at Histamine H3 receptor [3], the Intrinsic activity stood at 1.1.
In the same order, the values of `Cc1cc(N2CC(N(C)C)C2)nc(N)n1` are 6.50, 7.40 and 0.9.
For `CNC1CN(c2cc(C(C)C)nc(N)n2)C1` the same measures were 7.00, 7.90 and 0.7.
Consider `CC(C)NC1CN(c2ccnc(N)n2)C1`, for which the pKi at Histamine H3 receptor [1] was 7.40. For the same compound, at Histamine H3 receptor [2], the pEC50 was 8.50. In addition, at Histamine H3 receptor [3], the Intrinsic activity was found to be 1.2.
Consider `CCNC1CN(c2ccnc(N)n2)C1`, for which the pKi at Histamine H3 receptor [1] was 8.00. For the same compound, at Histamine H3 receptor [2], the pEC50 is 9.20. Also, at Histamine H3 receptor [3], the Intrinsic activity was found to be 1.
For the compound `CCc1cc(N2CC(N)C2)nc(N)n1`, the negative-log Ki (pKi) at Histamine H3 receptor [1] was 7.10. Besides, the pEC50 at Histamine H3 receptor [2] is 7.50. The Intrinsic activity at Histamine H3 receptor [3] amounted to 0.9.
For `Cc1cc(N2CC(N)C2)nc(N)n1` the same measures were 7.30, 7.80 and 0.9.
In the same order, the values of `CC(C)c1cc(N2CC(N(C)C)C2)nc(N)n1` are 6.90, 7.00 and 0.4.
With `CCc1cc(N2CC(N(C)C)C2)nc(N)n1`, at Histamine H3 receptor [1], the pKi was 6.60. In addition, the pEC50 at Histamine H3 receptor [2] was 7.20. Also, at Histamine H3 receptor [3], the Intrinsic activity amounted to 0.8.
`CCNC1CN(c2cc(CC)nc(N)n2)C1` gave a pKi at Histamine H3 receptor [1] of 6.90. For the same compound, on Histamine H3 receptor [2], the negative logarithm of the EC50 (pEC50) is 7.50. In addition, at Histamine H3 receptor [3], the Intrinsic activity is 0.9.

The values above are taken from ChEMBL document CHEMBL4354817, “4-(3-Aminoazetidin-1-yl)pyrimidin-2-amines as High-Affinity Non-imidazole Histamine H3 Receptor Agonists with in Vivo Central Nervous System Activity” (J Med Chem, 2019).
